Bioassay records from PubChem BioAssay.
An excerpt weighted towards active compounds, which were near 2.5% of everything screened.
FLuc stim CS = firefly luciferase counter-screen for stimulation assays | P08659 | ATPlite luciferase biochemical, luminescence, 10 min; 0 = ATP-free wells, 1 = DMSO control | activation factor at 10 µM | 200,000 tested, under 10 active;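 active = luciferase activation factor, scaled between plate controls, of at least 2 with compound at 10 µM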
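System: Luciferase/luciferin detection reagent, cell-free biochemical luciferase assay | Medium: PBS buffer for ATP | Dosing: Test compounds dosed from 2 mM stocks in 100% DMSO | Timing: 10 min at ambient temperature | Signal: Luminescence measurement of luciferase light output | Evaluation: Luciferase activation, seen as luminescence increase over controls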
PMI act = phosphomannose isomerase (human) activation | purified human PMI, coupled resazurin fluorescence, 20 min; stronger effect = higher value; 1 = vehicle control, 0 substrate-free wells | activation factor at 20 µM | 190,000 tested, 0.005% active | AID 1214;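 active = activation factor of 2 or more at 20 µM, relative to plate controls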
Target sequence (P34949 whole entry, looked up): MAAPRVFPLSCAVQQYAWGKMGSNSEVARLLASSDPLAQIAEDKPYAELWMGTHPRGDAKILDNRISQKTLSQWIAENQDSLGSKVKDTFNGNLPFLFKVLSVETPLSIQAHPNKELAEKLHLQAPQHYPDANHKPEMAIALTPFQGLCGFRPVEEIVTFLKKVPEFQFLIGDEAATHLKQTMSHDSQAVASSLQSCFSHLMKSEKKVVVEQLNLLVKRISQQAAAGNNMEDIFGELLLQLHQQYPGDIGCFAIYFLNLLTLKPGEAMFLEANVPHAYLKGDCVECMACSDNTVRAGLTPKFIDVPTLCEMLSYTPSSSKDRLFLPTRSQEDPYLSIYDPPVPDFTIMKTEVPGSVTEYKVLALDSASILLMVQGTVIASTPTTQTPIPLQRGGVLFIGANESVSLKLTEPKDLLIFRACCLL
Diaphorase inh = diaphorase inhibition or chemical oxidation counter-screen; 190,000 tested, 0.69% active; AID 1217; diaphorase resazurin-to-resorufin fluorescence, NADH, 16 min; bacterial (C. kluyveri) enzyme, not human; inhibition, % at 20 µM;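 active = primary screen inhibition at 20 µM above a set limit, cut at about 50% in these data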
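Assay system: diaphorase enzyme from Clostridium kluyveri; Input: enzyme working solution with 0.14 U/mL diaphorase; Timing: 16 min at room temperature; Technique: resorufin fluorescence, excitation 544 nm, emission 590 nm; Benchmarks: positive control minus NADH, DMSO neutral control.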
FLuc inh counter = inhibits firefly luciferase, flagging false hits in luciferase inhibition screens; P08659; ATPLite firefly luciferase biochemical luminescence, 10 min; inhibition, % at 10 µM; 200,000 tested, 1.5% active;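 active = inhibition above about 50% when tested at 10 µM, limit read from the data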
PMI act hi M6P = increases human PMI activity with near-saturating mannose 6-phosphate. P34949. coupled PMI enzyme assay, resazurin fluorescence, 20 min; stronger effect = higher value; 1 = untreated enzyme, 0 = substrate-free blank. activation factor at 20 µM. 190,000 tested, 0.34% active;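 active = activation factor of 2 or more at 20 µM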
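Technique: Diaphorase-driven resazurin-to-resorufin fluorescence, excitation 544, emission 590 nm | Assay system: Human PMI in coupled enzyme assay | Times: Enzyme reaction with compound 20 min at room temperature | Medium: HEPES-buffered pH 7.4 with magnesium and detergent | Reagent: Mannose-6-phosphate 1.0 mM (near-saturating) plus 0.22 mM NADP+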
Diaph act CS = diaphorase activation or chemical reduction counter-screen | Diaphorase/resazurin coupled assay, resorufin fluorescence, 16 min; stronger effect = higher value; 1 = vehicle wells, 0 = NADH-free wells | activation factor at 20 µM | 190,000 tested, 0.005% active;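 active = diaphorase activity raised at least twofold by the compound at 20 µM; inactive = activation factor below 2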
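Material: Purified diaphorase enzyme from Clostridium kluyveri | Buffer or medium: 50 mM HEPES pH 7.4 with 4.542 mM MgCl2, 0.005% Tween 20 | Times: 16 min enzyme reaction, ambient temperature | Signal: Red resorufin fluorescence at 544/590 nm excitation/emission | Measure: Increased resorufin signal from activators or reducing compounds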
Of the large screens only hits and unclear results are named; the others gave an inactive call.

Cc1cc(C=C2C(=O)N(C)C(=S)N(C)C2=O)c(C)n1C1CCCCC1	none
CCCCCCCCCOc1ccc2[nH]cc(CCN)c2c1	Diaph act CS 3.3
Cc1ccc2c(c1)CC1(CN2C)C(=O)NC(=O)N(C(C)C)C1=O (centres undefined)	PMI act hi M6P 2.1
CN(C)c1cccc2c(C#N)ccc(N(C)C)c12	Diaphorase inh 72
O=C(c1ccc2c(c1)ncn2C1CCCCC1)N1CCC2(CC1)OCCO2	none
Cc1cc(C=C2C(=O)NC(=S)NC2=O)c(C)n1C1CCCC1	FLuc inh counter 77, PMI act hi M6P 2.1
CC(=O)c1ccc2c(c1)C1C(Cl)C(Sc3ccccc3[N+](=O)[O-])CC1C(c1ccccc1)N2 (centres undefined)	none
CC12CCC3C(CC=C4CC5(CCC43C)OCCO5)C1CCC2=O (centres undefined)	none (no result: PMI act, Diaphorase inh, PMI act hi M6P, Diaph act CS)
CN(C)c1ccc(/C=C/C=C2/C(=O)NC(=O)N(c3ccccc3)C2=O)cc1	FLuc inh counter 53
CNC(=O)Oc1ccc(-c2cn3cc(C)ccc3n2)cc1	FLuc inh counter 97
Clc1cccc(CN2CCCCC2c2cccnc2)c1 (centres undefined)	none
N#CC[N+]1(CCCNP2(=O)C=C(c3ccccc3)OC(c3ccccc3)=C2)CCOCC1	none
COc1c2c(cc3c1OCO3)CC[N+](C)=C2	Diaphorase inh 83
Cc1ccc2nc3c(cc2c1)CC1(C(=O)N(C)C(=O)N(C)C1=O)C1COCCN31 (centres undefined)	none
Cc1nc2ccccc2c(=O)n1-c1ccc(Br)cc1[N+](=O)[O-]	Diaphorase inh 70
COc1ccc(N/N=C/c2c(O)n(-c3ccc(C)c(C)c3)c(=O)[nH]c2=O)cc1	none
COc1ccc(/C=C2\C(=O)NC(=S)N(C)C2=O)cc1C	PMI act hi M6P 2.5
O=[N+]([O-])c1ccc(N2CCNCC2)c(Cl)c1	none
C=CCN1C(=O)NC(=O)/C(=C/C=C/c2ccccc2)C1=O	none
COP(=O)(OC)C(NC(C)=O)C(Cl)(Cl)Cl (centres undefined)	none
Cc1sc2c(c1C)C(c1ccc(C(C)(C)C)cc1)=NCC(=O)N2CC(=O)Nc1nccs1	none
Cc1nn(Cc2ccccc2)c(C)c1C=C1C(=O)NC(=S)NC1=O	PMI act hi M6P 2.2
O=C(N/N=C/c1c(O)n(C2CC2)c(=S)[nH]c1=O)c1ccccc1O	Diaphorase inh 66
CC(=O)Nc1ccc(OCCF)cc1	none
CC(C)N(CC(O)c1cccc([N+](=O)[O-])c1)C(C)C (centres undefined)	none
C=CC(C)C(C(=O)c1ccccc1)N(C)C (centres undefined)	none
COc1ccc2nc(NC3=NCCN3)sc2c1	FLuc inh counter 57
Cc1ccc2c(c1)=C/C(=C\c1c(O)[nH]c(=S)[nH]c1=O)C(=O)N=2	Diaphorase inh 54
CNC(=O)Oc1cccc(-c2cn3cc(Cl)ccc3n2)c1	FLuc inh counter 95
CN1C(=O)CN=C(c2ccccc2)c2cc([N+](=O)[O-])ccc21	none
Cn1c(O)c(C=NCCCN2CCCC2=O)c(=O)n(C)c1=O	none
C[C@]12CC[C@@H]3c4ccc(O)c(O)c4CC[C@H]3[C@@H]1CC[C@@H]2O	Diaphorase inh 70
CN1C2CCC1CC(OC(=O)c1cc(Cl)cc(Cl)c1)C2 (centres undefined)	none
COc1ccccc1N1CCN(Cc2ccc(Br)s2)CC1	none
O=C(N/N=C/c1c(O)n(-c2ccccc2)c(=O)[nH]c1=O)c1ccncc1	none
CCCCCn1c(NC(=O)c2ccco2)c(C(=O)OCC)c2nc3ccccc3nc21	Diaphorase inh 68
C/C(=N\Nc1ccccc1)c1c(O)n(C)c(=O)n(C)c1=O	PMI act hi M6P 2.5
CCn1c(O)c(C=Nc2cc(Cl)ccc2Cl)c(=O)n(CC)c1=O	none
CN1C(=O)/C(=C\c2ccc(N3CCCCC3)o2)C(=O)NC1=S	none
Nc1ccccc1C(=O)OCC(=O)c1ccc2c(c1)OCCO2	FLuc inh counter 97
Cc1ccc2c(c1)CC1(CN2C)C(=O)NC(=O)N(CCC2=CCCCC2)C1=O (centres undefined)	PMI act hi M6P 2.1
Cn1c(O)c(C(=O)c2ccccc2)c(=O)n(C)c1=O	none
COc1ccc(N/N=C/c2c(O)n(-c3cccc(C)c3)c(=O)[nH]c2=O)cc1	PMI act hi M6P 2.7
CC[C@]12C=CCN3CCC4(c5cc(Br)c(OC)cc5N(C)C4[C@@](O)(C(=O)OC)[C@@H]1OC(C)=O)C32 (some centres undefined)	none
OC(c1ccccc1)(c1ccccc1)C1CCCN1 (centres undefined)	none
CC(=O)c1ccc2c(c1)C1C(Cl)C(Sc3ccccc3[N+](=O)[O-])CC1C(c1ccccc1[N+](=O)[O-])N2 (centres undefined)	Diaphorase inh 63
Cc1ccc2nc3c(cc2c1)CC1(C(=O)N(C)C(=O)N(C)C1=O)C1CCCCN31 (centres undefined)	FLuc inh counter 53
Cc1cc(C)c(C(=O)CN2CCOCC2)c(C)c1	PMI act hi M6P 2.1
O=c1c2ccccc2nc(N2CCCC2)n1-c1ccccc1	none
O=[N+]([O-])c1ccc(N2CCOCC2)c2ccncc12	none
O=P(Nc1cccnc1)(Oc1ccccc1Cl)Oc1ccccc1Cl	none
CCCCC1C(=O)NC(=S)NC1=O	PMI act hi M6P 2
Cc1c(C=C2C(=O)NC(=O)NC2=O)c(=O)n(-c2ccccc2)n1C	none
NC(=O)c1ccc(N=Nc2c(O)[nH]c(=O)[nH]c2=O)cc1	none
O=c1[nH]c(O)c(N=Nc2cc([N+](=O)[O-])ccc2O)c(=O)[nH]1	Diaphorase inh 66
O=c1c2ccccc2[se]n1-c1ccccc1	Diaphorase inh 70, FLuc inh counter 96 (no result: PMI act, PMI act hi M6P)
CN1C(=O)N(C)C(=O)C2(Cc3c(ccc4ccccc34)N(C)C2)C1=O	Diaphorase inh 67
CCOC(=O)c1c(N)n(CCCOC(=O)c2ccco2)c2nc3ccccc3nc12	none
Oc1ccc(CC2CC3CCN2CC3)cc1O (centres undefined)	Diaphorase inh 53
O=C(N/N=C\C1C(=O)NC(=S)N(c2ccccc2)C1=O)c1ccc(O)cc1 (centres undefined)	Diaphorase inh 65
C/C(=N\Nc1ccccc1)c1c(O)n(Cc2ccccc2)c(=O)[nH]c1=O	PMI act hi M6P 2.5
CCc1c(C)nc(N)nc1N1N=C1SCC(=O)OC	Diaphorase inh 77
